Results: ChEMBL document CHEMBL1138395, “Adamantane sulfone and sulfonamide 11-beta-HSD1 Inhibitors” (Bioorg Med Chem Lett, 2007)
pIC50, pKi: −log10 of the molar value.

Tests used:
[1] = target: T1, 11-beta-hydroxysteroid dehydrogenase 1 (Homo sapiens, UniProt P28845); experiment: Inhibition of human HSD1 assessed as interconversion of cortisone to cortisol
[2] = target: T2, 11-beta-hydroxysteroid dehydrogenase type 2 (Homo sapiens, UniProt P80365); experiment: Inhibition of human HSD2 assessed as interconversion of cortisone to cortisol
T2 sequence (P80365 whole entry): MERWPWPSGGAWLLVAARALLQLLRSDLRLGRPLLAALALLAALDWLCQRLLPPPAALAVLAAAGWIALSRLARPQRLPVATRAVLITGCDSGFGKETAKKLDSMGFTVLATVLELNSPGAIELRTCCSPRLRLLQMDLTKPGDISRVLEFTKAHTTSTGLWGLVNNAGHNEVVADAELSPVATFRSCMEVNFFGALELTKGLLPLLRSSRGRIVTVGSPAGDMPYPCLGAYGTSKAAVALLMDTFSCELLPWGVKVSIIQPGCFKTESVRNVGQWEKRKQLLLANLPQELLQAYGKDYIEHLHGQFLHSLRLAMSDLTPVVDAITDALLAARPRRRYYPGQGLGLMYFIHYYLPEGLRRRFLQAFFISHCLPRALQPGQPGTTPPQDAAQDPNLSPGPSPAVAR

[3] = target: 11-beta-hydroxysteroid dehydrogenase 1 (Mus musculus, UniProt P50172); experiment: Inhibition of mouse HSD1 assessed as interconversion of cortisone to cortisol
11-beta-hydroxysteroid dehydrogenase 1 (Mus musculus, UniProt P50172), sequence (P50172 whole entry): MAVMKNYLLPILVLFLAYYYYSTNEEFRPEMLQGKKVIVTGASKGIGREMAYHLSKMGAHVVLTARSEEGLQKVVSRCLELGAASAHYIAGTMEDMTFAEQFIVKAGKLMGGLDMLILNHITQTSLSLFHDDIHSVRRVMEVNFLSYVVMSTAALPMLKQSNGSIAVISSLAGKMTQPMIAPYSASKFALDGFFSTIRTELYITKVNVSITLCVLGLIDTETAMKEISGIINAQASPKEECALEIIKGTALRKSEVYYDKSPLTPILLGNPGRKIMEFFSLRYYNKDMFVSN
Summary of the method: (§1)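 Enzyme inhibition measured as blocking the interconversion between cortisone and cortisol by mouse HSD1 (reported as Ki) or mouse HSD2 (reported as IC50); values are means of at least two experiments.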

[4] = target: T3, 11-beta-hydroxysteroid dehydrogenase type 2 (Mus musculus, UniProt P51661); experiment: Inhibition of mouse HSD2 assessed as interconversion of cortisone to cortisol; summary of the method: as §1
T3 sequence (P51661 whole entry): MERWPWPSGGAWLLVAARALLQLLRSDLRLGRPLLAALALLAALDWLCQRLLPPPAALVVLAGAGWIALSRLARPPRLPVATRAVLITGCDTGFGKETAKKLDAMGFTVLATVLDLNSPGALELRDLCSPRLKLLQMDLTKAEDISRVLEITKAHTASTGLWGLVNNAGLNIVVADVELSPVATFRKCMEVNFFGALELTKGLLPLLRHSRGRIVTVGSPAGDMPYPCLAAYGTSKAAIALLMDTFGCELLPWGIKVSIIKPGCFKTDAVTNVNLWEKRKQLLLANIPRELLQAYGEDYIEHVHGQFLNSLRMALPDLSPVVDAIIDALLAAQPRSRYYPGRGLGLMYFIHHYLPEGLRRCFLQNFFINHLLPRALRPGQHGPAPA

[5] = target: T1, 11-beta-hydroxysteroid dehydrogenase 1; experiment: Inhibition of human HSD1 expressed in HEK cells; format: cell-based, HEK293
[6] = Metabolic stability in mouse liver microsomes assessed as compound remaining after 30 mins; format: ADME, Microsome; details: read-out: Stability
Summary of the method: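 Test compound incubated with mouse liver microsomes for 30 min; percent of parent compound remaining afterward reported.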

[7] = Half life in mouse at 10 mg/kg, iv; format: ADME, organism-based; set-up: dose 10 mg/kg, route intravenous; details: in vivo
[8] = Volume of distribution at steady state in mouse at 10 mg/kg; format: ADME, organism-based; set-up: dose 10 mg/kg; details: in vivo, read-out: Vdss
[9] = Volume of distribution at terminal phase in mouse at 10 mg/kg; format: ADME, organism-based; set-up: dose 10 mg/kg; details: in vivo, read-out: Vbeta
[10] = Plasma clearance in mouse at 10 mg/kg, iv; format: ADME, organism-based; set-up: dose 10 mg/kg, route intravenous
[11] = AUC in mouse at 10 mg/kg, po; format: ADME, organism-based; set-up: dose 10 mg/kg, route oral; details: plasma
[12] = Oral bioavailability in mouse at 10 mg/kg; format: ADME, organism-based; details: in vivo
[13] = Half life in monkey at 2.5 mg/kg, iv; format: ADME, organism-based, Macaca mulatta; set-up: dose 2.5 mg/kg, route intravenous; details: rhesus monkey, in vivo
[14] = Volume of distribution at steady state in monkey at 2.5 mg/kg; format: ADME, organism-based, Macaca mulatta; set-up: dose 2.5 mg/kg; details: rhesus monkey, in vivo, read-out: Vdss
[15] = Volume of distribution at terminal phase in monkey at 2.5 mg/kg; format: ADME, organism-based, Macaca mulatta; set-up: dose 2.5 mg/kg; details: rhesus monkey, in vivo, read-out: Vbeta
[16] = Plasma clearance in monkey at 2.5 mg/kg, iv; format: ADME, organism-based, Macaca mulatta; set-up: dose 2.5 mg/kg, route intravenous; details: rhesus monkey
[17] = AUC in monkey at 2.5 mg/kg, po; format: ADME, organism-based, Macaca mulatta; set-up: dose 2.5 mg/kg, route oral; details: rhesus monkey, plasma
[18] = Oral bioavailability in monkey at 2.5 mg/kg; format: ADME, organism-based, Macaca mulatta; details: rhesus monkey, in vivo
[19] = Metabolic stability in mouse liver microsomes assessed as intrinsic clearance; format: ADME, Microsome
Summary of the method: (§2)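 Intrinsic clearance (L/h/kg) determined from incubations with liver microsomes (mouse, monkey, human) or hepatocytes (mouse, monkey); values are means of three experiments.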

[20] = Metabolic stability in mouse hepatocytes assessed as intrinsic clearance; format: ADME, cell-based, Liver, Hepatocyte; summary of the method: as §2
[21] = Metabolic stability in monkey liver microsomes assessed as intrinsic clearance; format: ADME, Macaca mulatta, Microsome; details: rhesus monkey; summary of the method: as §2
[22] = Metabolic stability in monkey hepatocytes assessed as intrinsic clearance; format: ADME, cell-based, Macaca mulatta, Liver, Hepatocyte; details: rhesus monkey; summary of the method: as §2
[23] = Metabolic stability in human liver microsomes assessed as intrinsic clearance; format: ADME, Microsome; summary of the method: as §2
Mus musculus [24] = experiment: Ex vivo inhibition of liver 11-beta-HSD1 in DIO mouse at 30 mg/kg, po after 1 hr; format: functional
Summary of the method: (§3)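 DIO mice dosed orally at 30 mpk; animals killed 1, 7 and 16 h after the dose and liver, fat and brain taken. Ex vivo 11-β-HSD1 activity (cortisol levels) in tissue was measured and percent inhibition expressed relative to vehicle-dosed animals; means from two animals per point.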

Mus musculus [25] = experiment: Ex vivo inhibition of liver 11-beta-HSD1 in DIO mouse at 30 mg/kg, po after 7 hrs; format: functional; summary of the method: as §3
Mus musculus [26] = experiment: Ex vivo inhibition of liver 11-beta-HSD1 in DIO mouse at 30 mg/kg, po after 16 hrs; format: functional; summary of the method: as §3
Mus musculus [27] = experiment: Ex vivo inhibition of fat 11-beta-HSD1 in DIO mouse at 30 mg/kg, po after 1 hr; format: functional; summary of the method: as §3
Mus musculus [28] = experiment: Ex vivo inhibition of fat 11-beta-HSD1 in DIO mouse at 30 mg/kg, po after 7 hrs; format: functional; summary of the method: as §3
Mus musculus [29] = experiment: Ex vivo inhibition of fat 11-beta-HSD1 in DIO mouse at 30 mg/kg, po after 16 hrs; format: functional; summary of the method: as §3
Mus musculus [30] = experiment: Ex vivo inhibition of brain 11-beta-HSD1 in DIO mouse at 30 mg/kg, po after 1 hr; format: functional; summary of the method: as §3
Mus musculus [31] = experiment: Ex vivo inhibition of brain 11-beta-HSD1 in DIO mouse at 30 mg/kg, po after 7 hrs; format: functional; summary of the method: as §3
Mus musculus [32] = experiment: Ex vivo inhibition of brain 11-beta-HSD1 in DIO mouse at 30 mg/kg, po after 16 hrs; format: functional; summary of the method: as §3
[33] = Half life in mouse at 5 mg/kg, iv and 10 mg/kg, po; format: ADME, organism-based; details: in vivo
[34] = Volume of distribution at steady state in mouse at 5 mg/kg, iv and 10 mg/kg, po; format: ADME, organism-based; details: in vivo, read-out: Vdss
[35] = Volume of distribution at terminal phase in mouse at 5 mg/kg, iv and 10 mg/kg, po; format: ADME, organism-based; details: in vivo, read-out: Vbeta
[36] = Plasma clearance in mouse at 5 mg/kg, iv and 10 mg/kg, po; format: ADME, organism-based
[37] = AUC in mouse at 5 mg/kg, iv and 10 mg/kg, po; format: ADME, organism-based; details: plasma
[38] = Oral bioavailability in mouse at 5 mg/kg, iv and 10 mg/kg, po; format: ADME, organism-based; details: in vivo

T1 sequence (P28845 whole entry): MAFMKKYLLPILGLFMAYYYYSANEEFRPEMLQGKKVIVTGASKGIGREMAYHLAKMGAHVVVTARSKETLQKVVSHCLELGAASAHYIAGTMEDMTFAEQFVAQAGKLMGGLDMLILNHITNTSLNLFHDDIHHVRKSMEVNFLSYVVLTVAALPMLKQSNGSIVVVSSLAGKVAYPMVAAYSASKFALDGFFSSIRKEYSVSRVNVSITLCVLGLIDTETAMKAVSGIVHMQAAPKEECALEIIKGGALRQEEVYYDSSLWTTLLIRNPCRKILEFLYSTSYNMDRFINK

CC(C)(Oc1c(Cl)cc(F)cc1Cl)C(=O)N[C@H]1C2CC3CC1C[C@](S(N)(=O)=O)(C3)C2
pKi [1]: 8.52 | pIC50 [2]: 5.05 | pKi [3]: 8.70 | pIC50 [4]: < 4.00 | pIC50 [5]: 6.72 | remaining at 0.5 h [6]: 55%

CNS(=O)(=O)[C@]12CC3CC(C1)[C@@H](NC(=O)C(C)(C)Oc1ccc(Cl)cc1)C(C3)C2
pIC50 [4]: < 4.00 | remaining at 0.5 h [6]: < 1%

CC(C)(Oc1ccc(F)cc1Cl)C(=O)N[C@H]1C2CC3CC1C[C@](S(C)(=O)=O)(C3)C2
pKi [3]: 8.40 | pIC50 [4]: < 4.00 | remaining at 0.5 h [6]: 57% | half-life [7]: 1 h | Vd [8]: 1.5 L/kg | Vd [9]: 1.7 L/kg | clearance [10]: 18.3 mL/min/kg | AUC [11]: 8900 ng·h/mL | bioavailability [12]: 100% | half-life [13]: 5.1 h | Vd [14]: 2.7 L/kg | Vd [15]: 3.1 L/kg | clearance [16]: 6.67 mL/min/kg | AUC [17]: 6810 ng·h/mL | bioavailability [18]: 109% | CLint scaled [19]: 100 mL/min/kg | CLint scaled [20]: 3.33 mL/min/kg | CLint scaled [21]: 25 mL/min/kg | CLint scaled [22]: 1.67 mL/min/kg | CLint scaled [23]: 26.7 mL/min/kg | inhibition in vivo at 30 mg/kg (Mus musculus [24]): 95% | inhibition in vivo at 30 mg/kg (Mus musculus [25]): 95% | inhibition in vivo at 30 mg/kg (Mus musculus [26]): 89% | inhibition in vivo at 30 mg/kg (Mus musculus [27]): 87% | inhibition in vivo at 30 mg/kg (Mus musculus [28]): 93% | inhibition in vivo at 30 mg/kg (Mus musculus [29]): 86% | inhibition in vivo at 30 mg/kg (Mus musculus [30]): 90% | inhibition in vivo at 30 mg/kg (Mus musculus [31]): 90% | inhibition in vivo at 30 mg/kg (Mus musculus [32]): 77%

CC(C)(Oc1ccc(F)cc1Cl)C(=O)N[C@H]1C2CC3CC1C[C@](S(=O)(=O)CCCN1CCOCC1)(C3)C2
pKi [1]: 6.96 | pIC50 [2]: 4.82 | pKi [3]: 7.42 | pIC50 [4]: 4.06 | pIC50 [5]: 6.30 | remaining at 0.5 h [6]: < 1%

CC(C)(Oc1ccc(Cl)cc1)C(=O)N[C@H]1C2CC3CC1C[C@](S(N)(=O)=O)(C3)C2
pIC50 [4]: < 4.00 | remaining at 0.5 h [6]: 96% | half-life [33]: 1.8 h | Vd [34]: 2.1 L/kg | Vd [35]: 2.1 L/kg | clearance [36]: 13.3 mL/min/kg | AUC [37]: 18300 ng·h/mL | bioavailability [38]: 150%

CCS(=O)(=O)[C@]12CC3CC(C1)[C@@H](NC(=O)C(C)(C)Oc1ccc(F)cc1Cl)C(C3)C2
pKi [3]: 8.15 | pIC50 [4]: < 4.00

CC(C)(Oc1cccc(Cl)c1)C(=O)N[C@H]1C2CC3CC1C[C@](S(N)(=O)=O)(C3)C2
pKi [1]: 8.40 | pIC50 [2]: 5.20 | pKi [3]: 8.22 | pIC50 [4]: < 4.00 | pIC50 [5]: 6.49

CC(C)(Oc1ccccc1Cl)C(=O)N[C@H]1C2CC3CC1C[C@](S(N)(=O)=O)(C3)C2
pKi [1]: 8.40 | pIC50 [2]: 5.26 | pKi [3]: 8.70 | pIC50 [4]: < 4.00 | pIC50 [5]: 7.08 | remaining at 0.5 h [6]: 36%

CC(C)(Oc1ccccc1OC(F)(F)F)C(=O)N[C@H]1C2CC3CC1C[C@](S(N)(=O)=O)(C3)C2
pKi [3]: 8.52 | pIC50 [4]: < 4.00 | remaining at 0.5 h [6]: 38%

CC(C)(Oc1ccc(F)cc1Cl)C(=O)N[C@H]1C2CC3CC1C[C@](S(N)(=O)=O)(C3)C2
pKi [1]: 8.22 | pIC50 [2]: < 4.00 | pKi [3]: 8.52 | pIC50 [4]: < 4.00 | pIC50 [5]: 6.90 | remaining at 0.5 h [6]: 61% | half-life [7]: 2.8 h | Vd [8]: 2.6 L/kg | Vd [9]: 3.5 L/kg | clearance [10]: 15 mL/min/kg | AUC [11]: 7000 ng·h/mL | bioavailability [12]: 61% | inhibition in vivo at 30 mg/kg (Mus musculus [24]): 70% | inhibition in vivo at 30 mg/kg (Mus musculus [25]): 78% | inhibition in vivo at 30 mg/kg (Mus musculus [26]): 82% | inhibition in vivo at 30 mg/kg (Mus musculus [27]): 62% | inhibition in vivo at 30 mg/kg (Mus musculus [28]): 88% | inhibition in vivo at 30 mg/kg (Mus musculus [29]): 93% | inhibition in vivo at 30 mg/kg (Mus musculus [30]): 29% | inhibition in vivo at 30 mg/kg (Mus musculus [31]): 48% | inhibition in vivo at 30 mg/kg (Mus musculus [32]): 73%
